Screening results deposited in PubChem BioAssay by The Scripps Research Institute Molecular Screening Center.
An excerpt weighted towards active compounds, which were near 2.1% of everything screened.
M5 ag = agonists of human muscarinic M5 receptor (CHRM5). P08912. CHO-K1 hM5 cells, Fluo-8 calcium fluorescence; 0% DMSO wells, 100% maximal acetylcholine response. activation, % at 3 µM. 360,000 tested, 0.19% active;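 active = activation above the run's mean over test compounds plus 3 SD, cut at about 23% in these data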;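 also: signal is peak over basal fluorescence ratio across the kinetic read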
Target sequence (P08912 whole entry, looked up): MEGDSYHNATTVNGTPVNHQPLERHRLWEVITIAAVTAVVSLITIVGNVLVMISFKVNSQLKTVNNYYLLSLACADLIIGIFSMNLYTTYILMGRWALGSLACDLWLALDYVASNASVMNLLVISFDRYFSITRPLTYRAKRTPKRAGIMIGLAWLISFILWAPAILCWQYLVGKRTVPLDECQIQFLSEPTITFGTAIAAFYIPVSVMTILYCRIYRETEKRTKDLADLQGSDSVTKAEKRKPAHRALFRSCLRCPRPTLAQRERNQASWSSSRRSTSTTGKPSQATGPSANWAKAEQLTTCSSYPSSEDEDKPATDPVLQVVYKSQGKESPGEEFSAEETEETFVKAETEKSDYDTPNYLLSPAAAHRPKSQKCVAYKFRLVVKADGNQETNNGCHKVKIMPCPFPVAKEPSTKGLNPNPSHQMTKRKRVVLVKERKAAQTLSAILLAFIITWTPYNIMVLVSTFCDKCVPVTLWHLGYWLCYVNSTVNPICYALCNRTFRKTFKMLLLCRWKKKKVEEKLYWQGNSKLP
CHRM1 agonist = activates human CHRM1 receptor | P11229 | CHO-K1 hM1, Fluo-8 calcium fluorescence, agonist mode; 0% DMSO, 100% acetylcholine EC100 | activation, % at 3 µM | AID 588814 | 360,000 tested, 0.33% active;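 active = activation above the run's mean compound activation plus 3 SD, cut at about 16% in these data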;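 also: peak over basal fluorescence ratio within a 140 s kinetic read after compound addition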
CHRM5 antagonist = CHRM5 antagonism in calcium assay; P08912; CHO-hM5 cells, Fluo-8 calcium fluorescence, ACh EC80; inhibition, % at 3 µM; 360,000 tested, 0.59% active; AID 624040;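 active = inhibition above a per-plate cutoff, the mean of that plate's test compounds plus 3 SD, cut at about 27% in these data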;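 also: 0% = acetylcholine EC80 with DMSO and 100% = DMSO without agonist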
CHRM5 PAM = CHRM5 positive allosteric modulation | P08912 | CHO-K1 hM5, Fluo-8 calcium, ACh EC20 PAM; 0% = ACh EC20, 100% = ACh EC100 | activation, % at 3 µM | 360,000 tested, 0.3% active | AID 624038;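 active = activation above the run cutoff, the mean activation of all test compounds plus 3 SD, cut at about 18% in these data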
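Replicates: One well per compound, no replicates | System: Human M5 receptor in CHO-K1 cells | Benchmarks: Low control EC20 acetylcholine (0%), high control EC100 acetylcholine (100%) | Probe or stimulus: Acetylcholine, EC20 level | Times: Fluo-8 loading 80 min at 37 °C plus 30 min room temperature | Signal: Intracellular calcium via Fluo-8 fluorescence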
M1 antag = human CHRM1 antagonism; CHO-K1 hM1, Fluo-8 calcium fluorescence, ACh EC80 antagonist; inhibition, % at 3 µM; 360,000 tested, 1.3% active; AID 588852;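 active = percent inhibition above its own plate's cutoff, namely the mean of that plate's compound wells plus 3 SD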;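 also: peak over basal fluorescence ratio during 140 s after agonist addition; 0% = ACh EC80 plus DMSO and 100% = DMSO alone without agonist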
M1 PAM = human CHRM1 positive allosteric modulation; P11229; CHO-K1 hM1, Fluo-8 calcium fluorescence, ACh EC20; 0% = ACh EC20, 100% = maximal ACh; activation, % at 3 µM; 360,000 tested, 0.088% active; AID 588819; in the data active = activation above about 19%, passing the limit was not always enough
* hit, by the source's call; . = not tested or not shown.

SMILES | M5 ag | CHRM1 agonist | CHRM5 antagonist | CHRM5 PAM | M1 antag | M1 PAM
CCOC(=O)N1CCN(C(=O)c2ccc3c(=O)n(CCc4ccccc4)c(=O)[nH]c3c2)CC1 | -10 | -2 | 1 | -9 | 49* | -19
CC1(C)CC(=O)C=C(Nc2ccc(C(=O)O)cc2)C1 | -1 | -2 | 1 | -6 | 3 | -8
COc1ccc(-n2c(C)cc(C(=O)COC(=O)Cn3cnc4ccccc43)c2C)cc1 | -1 | 2 | 18 | -14 | 20* | -12
Cc1nc2ccc(NC(=O)c3ccc(Cl)c(S(=O)(=O)N(C)c4ccccc4)c3)cc2s1 | 1 | -4 | -2 | 2 | 25 | -13
O=c1c(O)c(-c2cccs2)oc2ccccc12 | 9 | 16* | 5 | -4 | 21 | -7
COC(=O)/C(=C\C(=O)c1ccccc1)Nc1ccc(OC)cc1 | 3 | -5 | 30* | 27* | -10 | 10
CCOC(=O)CSc1nc(N)nc(C)c1Cl | -10 | -13 | 27* | -19 | 21 | -11
CSc1ccc(CN2CCC(CO)(Cc3ccc(Cl)cc3)CC2)cc1 | -19 | -2 | 26 | -33 | 56* | -23
Nc1cccnc1Oc1ccc(F)cc1 | 0 | -2 | 19 | -17 | 3 | -7
Cc1ccc(N/C(N)=N/c2nc(C)cc(C)n2)cc1 | 8 | -5 | 5 | -13 | -6 | -7
CCS(=O)(=O)N1CCN(C(=O)c2ccccc2[N+](=O)[O-])CC1 | 0 | -8 | -10 | 3 | -5 | 0
CC#CCCc1nc2ccccc2c(=O)n1N | 1 | -2 | 0 | 1 | -2 | 3
Cc1nn(-c2ccccc2)cc1/C=N/NC(N)=S | -2 | 5 | 16 | -7 | -7 | 31*
CC[n+]1c(-c2ccccc2)csc1Nc1c(C)n(C)n(-c2ccccc2)c1=O | -9 | -9 | 11 | -18 | 51* | -26
Cc1nc2c(C(F)(F)F)cccc2c2c1CCS2 | 4 | -3 | -5 | 19* | 20 | -1
O=C(c1ccc(N2CCOCC2)cc1)N1CCCC(Nc2ccccc2)C1 (configuration not stated) | -2 | 2 | -4 | 1 | -14 | 11
O=C(OCCN1C(=O)c2cccc3c(N4CCOCC4)ccc(c23)C1=O)c1ccccc1Cl | 17 | 15 | 45* | -20 | 44* | -24
CCOC(=O)CC(=O)CSc1ccc2nnc(-c3cccc(F)c3)n2n1 | 3 | -2 | -2 | 5 | -4 | 4
CC(NC(=O)Nc1ccc([N+](=O)[O-])cc1)C(c1ccccc1)N1CCOCC1 (configuration not stated) | 31* | 26* | 3 | -8 | 2 | -1
N#CCSc1nc2ccc(N3CCCCC3)cc2c(=O)n1Cc1ccccc1 | -4 | -7 | 7 | -5 | 22* | -23
Cc1ccc(-c2cccc(CN3CCN(C(C)C)C(CCO)C3)c2)o1 (configuration not stated) | -10 | -11 | -4 | 3 | 2 | -17
O=[N+]([O-])c1ccc(N2CCN(Cc3ccc4c(c3)OCO4)CC2)nc1 | -15 | -4 | 8 | -8 | -14 | 1
CCOC(=O)CC1(CCc2ccccc2)Oc2ccccc2N1S(=O)(=O)c1ccc(C)cc1 (configuration not stated) | 1 | . | -12 | -4 | . | .
O=C(Nc1ccnn1C1CCN(CCCC2CCCC2)CC1)c1ccccc1Cl | -9 | -4 | 10 | -5 | 40* | -17
COc1ccc(C(=O)C2CCCN(C/C=C/c3ccccc3OC)C2)c(OC)c1 (configuration not stated) | -9 | -10 | 3 | -7 | 51* | -28
SMILES | M5 ag | CHRM1 agonist | CHRM5 antagonist | CHRM5 PAM | M1 antag | M1 PAM
Cc1ccc2c(=O)c(CN3CCCCCC3)c(C)[nH]c2c1C | -5 | -11 | 5 | -4 | 72* | -21
Cc1c(Nc2nc3ccccc3nc2NS(=O)(=O)c2cccc(Cl)c2)c(=O)n(-c2ccccc2)n1C | -3 | -8 | -2 | -4 | -11 | 6
C#CC[N+](CC)(CC)CC#Cc1ccccc1 | -17 | -8 | 0 | 0 | -1 | -4
CC1CCCN(CCCNC(=O)c2ccc3c(c2)N(Cc2cccc(Cl)c2)C(=O)c2ccccc2S3=O)C1 (configuration not stated) | -3 | -6 | 2 | -7 | 40* | -27
COc1ccc([N+](=O)[O-])cc1NC(=O)Nc1cccc(Cl)c1 | 1 | -4 | -1 | -6 | 11 | -6
N#Cc1c2c(c(-n3cnc4ccccc43)n3c1nc1ccccc13)CCC2 | -1 | -4 | 31* | 47* | -6 | -1
CSc1nc(SCCN(C)C)c2c3c(sc2n1)COC(C)(C)C3 | -1 | 51* | -7 | 17 | 11 | -25
COc1ccccc1NC(=S)NC(=O)/C=C/c1ccco1 | -2 | -4 | 0 | -4 | -9 | 6
CCCCn1nnnc1C(c1ccccc1)N1CCN(C/C=C/c2ccccc2)CC1 (configuration not stated) | -8 | -7 | 26 | -22 | 53* | -26
COc1ccc(N(C)S(=O)(=O)c2cccc(C(=O)OCC(=O)c3c(N)n(C)c(=O)n(C)c3=O)c2)cc1 | 5 | 6 | 19 | -40 | 42* | -23
O=C(O)Cc1ccc(N=Nc2c(O)c(C(=O)O)cc3ccccc23)cc1 | -2 | -1 | 4 | 4 | -14 | 14
O=[N+]([O-])c1cccc(/C(=N/N=C/c2ccccc2Br)C23CN4CN(CN(C4)C2)C3)c1 | -4 | -4 | 3 | -2 | 43* | -10
Cc1cccc(C)c1-n1cccc1/C=C1/C(=N)N2C(=NC1=O)SN=C2S(C)(=O)=O | -10 | -10 | 19 | -18 | -5 | -8
O=C(NC(Nc1nc2ccc([N+](=O)[O-])cc2s1)(C(F)(F)F)C(F)(F)F)c1ccccc1Cl | 6 | 4 | 49* | -19 | 19 | -11
COc1ccc(C(C)=O)cc1COc1cccc2c1OC(C)(C)C2 | 0 | 1 | 4 | 2 | -13 | 5
Cc1ccc(N2CC(C(=O)NCc3ccc(C)n3C)CC2=O)cc1 (configuration not stated) | 0 | -3 | 2 | 2 | -10 | 7
Cc1c(Cl)cccc1NC(=S)NCC1COc2ccccc2O1 (configuration not stated) | -1 | -7 | 39* | -20 | 4 | -22
